Values after ≈ are worked out from the molar mass of the structure shown. Active and inactive are the calls of the source. No cut-off for these calls is given here.
Experiments:
[1] = test system: Mycobacterium tuberculosis; test: Antitubercular activity against Mycobacterium tuberculosis H37Rv ATCC 27294/XDR-TB incubated for 28 days by agar dilution method; assay type: functional; details: 672 h
Outline: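 Agar dilution: two-fold dilutions in Middlebrook 7H11 agar with OADC. Inoculum from fresh 7H11/OADC slants adjusted to 1 mg/mL wet weight in 0.05% Tween 80 saline, diluted 10^-2 (~10⁷ cfu/mL); 5 µL spotted per tube. Incubated 37 °C; MIC, lowest concentration fully inhibiting growth, read after 28 days, in triplicate.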

[2] = test system: Escherichia coli; test: Antibacterial activity against Escherichia coli at 1 mg/ml incubated for 18 hrs by well plate technique; assay type: functional; details: for zone of inhibition at 1000 µg/mL: read-out: DIZ
Outline: (§1)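 Bacteria kept on nutrient agar at 37 °C, grown statically in nutrient broth (start ~10-100 cfu/mL) at 37 °C for 18-24 h. Suspensions diluted in saline and spread on nutrient agar, then wells cut with a cork borer. Compound in DMSO at 1 or 0.5 mg/mL added to wells, 37 °C, 18 h. Inhibition zone diameter measured minus DMSO value; triplicate; streptomycin standard.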

[3] = test system: Escherichia coli; test: Antibacterial activity against Escherichia coli at 0.5 mg/ml incubated for 18 hrs by well plate technique; assay type: functional; details: for zone of inhibition at 500 µg/mL: read-out: DIZ; outline: as §1
[4] = test system: Staphylococcus aureus; test: Antibacterial activity against Staphylococcus aureus at 1 mg/ml incubated for 18 hrs by well plate technique; assay type: functional; details: for zone of inhibition at 1000 µg/mL: read-out: DIZ; outline: as §1
[5] = test system: Staphylococcus aureus; test: Antibacterial activity against Staphylococcus aureus at 0.5 mg/ml incubated for 18 hrs by well plate technique; assay type: functional; details: for zone of inhibition at 500 µg/mL: read-out: DIZ; outline: as §1
[6] = test system: Pseudomonas aeruginosa; test: Antibacterial activity against Pseudomonas aeruginosa at 1 mg/ml incubated for 18 hrs by well plate technique; assay type: functional; details: for zone of inhibition at 1000 µg/mL: read-out: DIZ; outline: as §1
[7] = test system: Pseudomonas aeruginosa; test: Antibacterial activity against Pseudomonas aeruginosa at 0.5 mg/ml incubated for 18 hrs by well plate technique; assay type: functional; details: for zone of inhibition at 500 µg/mL: read-out: DIZ; outline: as §1
[8] = test system: Salmonella typhi; test: Antibacterial activity against Salmonella typhi at 1 mg/ml incubated for 18 hrs by well plate technique; assay type: functional, Salmonella enterica subsp. enterica serovar Typhi; details: for zone of inhibition at 1000 µg/mL: Salmonella enterica, read-out: DIZ
Outline: (§2)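 Well diffusion on nutrient agar; strains kept on nutrient agar at 37 °C, grown statically in nutrient broth 18-24 h at 37 °C, diluted in saline, 0.1 ml spread per plate. Compounds in DMSO at 1 and 0.5 mg/mL added to cork-bored wells; 18 h at 37 °C. Inhibition zone diameter measured, DMSO value subtracted; triplicate; streptomycin reference.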

[9] = test system: Salmonella typhi; test: Antibacterial activity against Salmonella typhi at 0.5 mg/ml incubated for 18 hrs by well plate technique; assay type: functional, Salmonella enterica subsp. enterica serovar Typhi; details: for zone of inhibition at 500 µg/mL: Salmonella enterica, read-out: DIZ; for diameter of the inhibition zone (DIZ): Salmonella enterica subsp. enterica serovar Typhi; outline: as §2
[10] = test system: Aspergillus flavus; test: Antifungal activity against Aspergillus flavus at 1 mg/ml incubated for 3 days; assay type: functional; details: for zone of inhibition at 1000 µg/mL: 72 h, read-out: IZ
Outline: (§3)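 Well plate method on potato dextrose agar. Fungal stock suspended in distilled water with Tween 80 and swabbed over plates. Samples in DMSO at 1 and 0.5 mg/mL added to wells, incubated 25 °C for 3 days, then scored for inhibition zones; fluconazole standard.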

[11] = test system: Aspergillus flavus; test: Antifungal activity against Aspergillus flavus at 0.5 mg/ml incubated for 3 days; assay type: functional; details: for zone of inhibition at 500 µg/mL: 72 h, read-out: IZ; outline: as §3
[12] = test system: Chrysosporium keratinophilum; test: Antifungal activity against Chrysosporium keratinophilum at 1 mg/ml incubated for 3 days; assay type: functional; details: for zone of inhibition at 1000 µg/mL: 72 h, read-out: IZ; outline: as §3
[13] = test system: Chrysosporium keratinophilum; test: Antifungal activity against Chrysosporium keratinophilum at 0.5 mg/ml incubated for 3 days; assay type: functional; details: for zone of inhibition at 500 µg/mL: 72 h, read-out: IZ; outline: as §3
[14] = test system: Candida albicans; test: Antifungal activity against Candida albicans at 1 mg/ml incubated for 3 days; assay type: functional; details: for zone of inhibition at 1000 µg/mL: 72 h, read-out: IZ; outline: as §3
[15] = test system: Candida albicans; test: Antifungal activity against Candida albicans at 0.5 mg/ml incubated for 3 days; assay type: functional; details: for zone of inhibition at 500 µg/mL: 72 h, read-out: IZ; outline: as §3
[16] = Antioxidant activity assessed as DPPH radical scavenging activity incubated for 10 mins by UV-visible spectrometry; assay type: physicochemical
Outline: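 DPPH free-radical scavenging; absorbance read at 517 nm against a methanol blank. % scavenging = (A control − A sample)/A control × 100.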

[17] = Cytotoxicity against African green monkey Vero cells assessed as growth inhibition at 62.5 ug/ml after 72 hrs by MTT assay; assay type: cell-based; details: chlorocebus sabaeus, read-out: GI
Outline: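 Vero cells grown in MEM + 10% FBS at 37 °C, 5% CO2. Seeded ~10,000 cells/well, 24 h to a partial monolayer. Compounds in DMSO diluted in MEM + 2% FBS (1 mg/ml stock, two-fold dilutions) for 72 h. MTT 3 h, formazan dissolved in propanol, A540. % inhibition = 100 − (mean OD test/mean OD control × 100).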

SMILES	MIC [1] [µg/mL]	zone of inhibition at 1000 µg/mL [2] [mm]	zone of inhibition at 500 µg/mL [3] [mm]	zone of inhibition at 1000 µg/mL [4] [mm]	zone of inhibition at 500 µg/mL [5] [mm]	zone of inhibition at 1000 µg/mL [6] [mm]	zone of inhibition at 500 µg/mL [7] [mm]	zone of inhibition at 1000 µg/mL [8] [mm]	zone of inhibition at 500 µg/mL [9] [mm]	zone of inhibition at 1000 µg/mL [10] [mm]	zone of inhibition at 500 µg/mL [11] [mm]	zone of inhibition at 1000 µg/mL [12] [mm]	zone of inhibition at 500 µg/mL [13] [mm]	zone of inhibition at 1000 µg/mL [14] [mm]	zone of inhibition at 500 µg/mL [15] [mm]	inhibition (INH) [16] [%]	inhibition at 72 h, 62.5 ug/ml [17] [%]	inhibition zone (IZ) [10]	inhibition zone (IZ) [11]	inhibition zone (IZ) [12]	further results
Fc1ccc(-c2nc3sc(-c4ccc(Cl)cc4)nn3c2-c2nc3ccccc3[nH]2)cc1	3.12 (≈ 7.01 µM)	5	3	7	3	8	5	3	1	4	2	4	3	3	1	21.7	10.7				
Cc1nn2c(-c3nc4cc(Cl)ccc4[nH]3)c(-c3ccc(Cl)cc3)nc2s1	3.12 (≈ 7.81 µM)	4	2	3	2	4	1	4	2	3	1	5	3	4	2	78.8	7.12				
Cc1ccc(-c2nn3c(-c4nc5ccccc5[nH]4)c(-c4ccc(Cl)cc4)nc3s2)cc1	3.12 (≈ 7.07 µM)	4	2	3	2	6	3	4	2							18.8	13.3	inactive	inactive	inactive	inhibition zone (IZ) [13]: inactive; inhibition zone (IZ) [14]: inactive; inhibition zone (IZ) [15]: inactive
Cc1ccc(-c2nn3c(-c4nc5cc([N+](=O)[O-])ccc5[nH]4)c(-c4ccc(F)cc4)nc3s2)cc1	6.25 (≈ 13.3 µM)	4	2	4	2	3	2	4	1	5	2	4	2	5	2	22.3	10.5				
Cc1ccc(-c2nc3sc(-c4ccc(Cl)cc4)nn3c2-c2nc3ccccc3[nH]2)cc1	3.12 (≈ 7.07 µM)	5	3	4	1	4	1	5	3	5	3	5	2	4	2	45.7	12.2				
Cc1ccc(-c2nc3sc(-c4ccc(Cl)cc4)nn3c2-c2nc3cc([N+](=O)[O-])ccc3[nH]2)cc1	6.25 (≈ 12.8 µM)															26.3	8.85	inactive	inactive	inactive	diameter of the inhibition zone (DIZ) [2]: inactive; diameter of the inhibition zone (DIZ) [3]: inactive; diameter of the inhibition zone (DIZ) [4]: inactive; diameter of the inhibition zone (DIZ) [5]: inactive; diameter of the inhibition zone (DIZ) [6]: inactive; diameter of the inhibition zone (DIZ) [7]: inactive; diameter of the inhibition zone (DIZ) ([8]; Salmonella enterica subsp. enterica serovar Typhi): inactive; diameter of the inhibition zone (DIZ) [9]: inactive; inhibition zone (IZ) [13]: inactive; inhibition zone (IZ) [14]: inactive; inhibition zone (IZ) [15]: inactive
COc1ccc(-c2nc3sc(-c4ccc(C)cc4)nn3c2-c2nc3cc(Cl)ccc3[nH]2)cc1	3.12 (≈ 6.62 µM)	4	2	6	3	7	3	3	1	3	2	4	2	3	2	31.3	8.31				
Cc1ccc(-c2nc3sc(C)nn3c2-c2nc3ccccc3[nH]2)cc1	3.12 (≈ 9.05 µM)	5	2	5	3	3	2	6								28.6	5.03	inactive	inactive	inactive	diameter of the inhibition zone (DIZ) [9]: inactive; inhibition zone (IZ) [13]: inactive; inhibition zone (IZ) [14]: inactive; inhibition zone (IZ) [15]: inactive

Source: ChEMBL document CHEMBL3414425, “Synthesis and biological evaluation of new imidazo[2,1-b][1,3,4]thiadiazole-benzimidazole derivatives” (Eur J Med Chem, 2015)
